Converted amounts (≈) assume the structure as drawn.
Key:
Staphylococcus aureus [1] = assay: Antibacterial activity against methicillin-resistant Staphylococcus aureus COL after 20 hrs by broth microdilution assay; format: functional
Staphylococcus aureus [2] = assay: Antibacterial activity against vancomycin-intermediate resistant Staphylococcus aureus AR-217 after 20 hrs by broth microdilution assay; format: functional; settings: AR-217, 20 h
Staphylococcus aureus [3] = assay: Antibacterial activity against vancomycin-resistant Staphylococcus aureus HIP14300 after 20 hrs by broth microdilution assay; format: functional; settings: HIP14300, 20 h
[4] = test system: Staphylococcus epidermidis; assay: Antibacterial activity against vancomycin-intermediate resistant Staphylococcus epidermidis NRS6 after 20 hrs by broth microdilution assay; format: functional; settings: NRS6, 20 h
Streptococcus agalactiae = assay: Antibacterial activity against Streptococcus agalactiae SGBS005 after 20 hrs by broth microdilution assay; format: functional; settings: SGBS005, 20 h
Enterococcus faecium = assay: Antibacterial activity against vancomycin-resistant Enterococcus faecium ATCC 700221 after 20 hrs by broth microdilution assay; format: functional; settings: ATCC 700221, 20 h
How it was run: (§1)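 Brain heart infusion broth at 37°C; E. faecium under 5% CO2. Cells at 0.5 McFarland are diluted 1:100 and exposed to serial dilutions (DMSO stocks 1 mM or 1 mg/mL; controls in water).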

Bacillus anthracis [5] = assay: Antibacterial activity against Bacillus anthracis Ames 35 after 20 hrs by broth microdilution assay; format: functional; settings: Ames 35, 20 h
Bacillus anthracis [6] = assay: Antibacterial activity against Bacillus anthracis Sterne 34F2 after 20 hrs by broth microdilution assay; format: functional; settings: Sterne 34F2, 20 h
Bacillus anthracis [7] = assay: Antibacterial activity against Bacillus anthracis Weybridge after 20 hrs by broth microdilution assay; format: functional
Yersinia pestis [8] = assay: Antibacterial activity against Yersinia pestis Kim D2 after 20 hrs by broth microdilution assay; format: functional; settings: Kim D2, 20 h
Yersinia pestis [9] = assay: Antibacterial activity against Yersinia pestis Kuma D7 after 20 hrs by broth microdilution assay; format: functional; settings: Kuma D7, 20 h
Listeria monocytogenes = assay: Antibacterial activity against Listeria monocytogenes Gibson after 20 hrs by broth microdilution assay; format: functional; how it was run: as §1
Micrococcus luteus = assay: Antibacterial activity against Micrococcus luteus SK58 after 20 hrs by broth microdilution assay; format: functional; settings: SK58, 20 h
Acinetobacter baumannii = assay: Antibacterial activity against Acinetobacter baumannii AB5075 after 20 hrs by broth microdilution assay; format: functional; settings: AB5075, 20 h
Brucella neotomae = assay: Antibacterial activity against Brucella neotomae 5K33 after 20 hrs by broth microdilution assay; format: functional; settings: 5K33, 20 h
Burkholderia multivorans = assay: Antibacterial activity against Burkholderia multivorans CF2 after 20 hrs by broth microdilution assay; format: functional; settings: CF2, 20 h
How it was run: (§2)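 Medium is tryptic soy broth, 37°C. Overnight culture is adjusted to 0.5 McFarland, diluted 1:100 and exposed to serial dilutions (test agents from 1 mM or 1 mg/mL DMSO stocks; control antibiotics in water). Incubation lasts 20 h. MIC is the lowest concentration with no visible growth.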

Burkholderia cepacia = assay: Antibacterial activity against Burkholderia cepacia UCB 717 after 20 hrs by broth microdilution assay; format: functional; settings: UCB 717, 20 h; how it was run: as §2
Citrobacter freundii = assay: Antibacterial activity against Citrobacter freundii 4_7_47CFAA after 20 hrs by broth microdilution assay; format: functional
How it was run: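 Brucella broth, 37°C, 5% CO2. Inoculum is 0.5 McFarland diluted 1:100, with serial drug dilutions from DMSO stocks (1 mM or 1 mg/mL) and control antibiotics in water.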

Escherichia coli = assay: Antibacterial activity against Escherichia coli DC10B after 20 hrs by broth microdilution assay; format: functional; how it was run: as §2
Klebsiella pneumoniae = assay: Antibacterial activity against Klebsiella pneumoniae 700603 after 20 hrs by broth microdilution assay; format: functional; settings: Klebsiella pneumoniae, 700603, 20 h; how it was run: as §2
Proteus mirabilis = assay: Antibacterial activity against Proteus mirabilis HM-752 after 20 hrs by broth microdilution assay; format: functional; settings: HM-752, 20 h; how it was run: as §2
Pseudomonas aeruginosa = assay: Antibacterial activity against Pseudomonas aeruginosa ATCC 15442 after 20 hrs by broth microdilution assay; format: functional; settings: ATCC 15442, 20 h; how it was run: as §2
Salmonella typhi = assay: Antibacterial activity against Salmonella typhi Ty2 after 20 hrs by Todd Hewitt broth broth microdilution method; format: functional, Salmonella enterica subsp. enterica serovar Typhi str. Ty2; settings: Salmonella enterica
Yersinia enterocolitica = assay: Antibacterial activity against Yersinia enterocolitica WA-314 after 20 hrs by broth microdilution assay; format: functional; settings: WA-314, 20 h
How it was run: (§3)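 Yersinia cultured in tryptic soy broth at 28°C. A 0.5 McFarland suspension diluted 1:100 receives serial dilutions of agents from 1 mM or 1 mg/mL DMSO stocks; control antibiotics are in water.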

Shigella dysenteriae = assay: Antibacterial activity against Shigella dysenteriae Newcastle 1934 after 20 hrs by broth microdilution assay; format: functional; settings: Newcastle 1934, 20 h; how it was run: as §2
Vibrio cholerae = assay: Antibacterial activity against Vibrio cholerae TS D4 after 20 hrs by Todd Hewitt broth broth microdilution method; format: functional; settings: TS D4, 20 h
[10] = test system: Yersinia pseudotuberculosis; assay: Antibacterial activity against Yersinia pseudotuberculosis P61 after 20 hrs by broth microdilution assay; format: functional; settings: P61, 20 h; how it was run: as §3
Staphylococcus aureus [11] = assay: Synergistic antibacterial activity against methicillin-resistant Staphylococcus aureus COL assessed as vancomycin MIC after 20 hrs by checkerboard microdilution assay; format: functional
Staphylococcus aureus [12] = assay: Synergistic antibacterial activity against methicillin-resistant Staphylococcus aureus COL in presence of vancomycin after 20 hrs by checkerboard microdilution assay; format: functional
Staphylococcus aureus [13] = assay: Synergistic antibacterial activity against methicillin-resistant Staphylococcus aureus COL assessed as fractional inhibitory concentration in presence of vancomycin after 20 hrs by checkerboard microdilution assay; format: functional
Staphylococcus aureus [14] = assay: Synergistic antibacterial activity against vancomycin-intermediate resistant Staphylococcus aureus AR-217 after 20 hrs in presence of vancomycin by checkerboard microdilution assay; format: functional; settings: AR-217, 20 h
Staphylococcus aureus [15] = assay: Synergistic antibacterial activity against vancomycin-intermediate resistant Staphylococcus aureus AR-217 assessed as fractional inhibitory concentration in presence of vancomycin after 20 hrs by checkerboard microdilution assay; format: functional
Staphylococcus aureus [16] = assay: Synergistic antibacterial activity against vancomycin-resistant Staphylococcus aureus HIP14300 assessed as vancomycin MIC after 20 hrs by checkerboard microdilution assay; format: functional; settings: HIP14300, 20 h
Staphylococcus aureus [17] = assay: Synergistic antibacterial activity against vancomycin-resistant Staphylococcus aureus HIP14300 after 20 hrs in presence of vancomycin by checkerboard microdilution assay; format: functional; settings: HIP14300, 20 h
Staphylococcus aureus [18] = assay: Synergistic antibacterial activity against vancomycin-resistant Staphylococcus aureus HIP14300 assessed as fractional inhibitory concentration in presence of vancomycin after 20 hrs by checkerboard microdilution assay; format: functional
[19] = test system: Staphylococcus epidermidis; assay: Synergistic antibacterial activity against vancomycin-intermediate resistant Staphylococcus epidermidis NRS53 assessed as vancomycin MIC after 20 hrs by checkerboard microdilution assay; format: functional; settings: NRS53, 20 h
[20] = test system: Staphylococcus epidermidis; assay: Synergistic antibacterial activity against vancomycin-intermediate resistant Staphylococcus epidermidis NRS53 after 20 hrs in presence of vancomycin by checkerboard microdilution assay; format: functional; settings: NRS53, 20 h
[21] = test system: Staphylococcus epidermidis; assay: Synergistic antibacterial activity against vancomycin-intermediate resistant Staphylococcus epidermidis NRS53 assessed as fractional inhibitory concentration in presence of vancomycin after 20 hrs by checkerboard microdilution assay; format: functional
[22] = test system: Staphylococcus epidermidis; assay: Antibacterial activity against vancomycin-intermediate resistant Staphylococcus epidermidis NRS53 after 20 hrs by broth microdilution assay; format: functional; settings: NRS53, 20 h
HepG2 = assay: Cytotoxicity against human HepG2 cells assessed as reduction in cell viability after 72 hrs by MTT assay; format: cell-based; settings: HepG2, 72 h
[23] = Selectivity index, ratio of IC50 for cytotoxicity against human HepG2 cells to MIC for antibacterial activity against methicillin-resistant Staphylococcus aureus COL; format: toxicity, cell-based; settings: read-out: Selectivity Index
[24] = Selectivity index, ratio of IC50 for cytotoxicity against human HepG2 cells to MIC for antibacterial activity against vancomycin-intermediate resistant Staphylococcus aureus; format: toxicity, cell-based; settings: read-out: Selectivity Index
[25] = Selectivity index, ratio of IC50 for cytotoxicity against human HepG2 cells to MIC for antibacterial activity against vancomycin-resistant Staphylococcus aureus HIP14300; format: toxicity, cell-based; settings: read-out: Selectivity Index
[26] = rat, microsomes
[27] = rat, microsomes, 1 h
Streptococcus pyogenes = assay: Antibacterial activity against Streptococcus pyogenes H293 after 20 hrs by broth microdilution assay; format: functional; settings: H293, 20 h
Streptococcus pneumoniae = assay: Antibacterial activity against Streptococcus pneumoniae TCH8431 after 20 hrs by broth microdilution assay; format: functional; settings: TCH8431, 20 h
Francisella tularensis = assay: Antibacterial activity against Francisella tularensis Utah 112 after 20 hrs by broth microdilution assay; format: functional; settings: Utah 112, 20 h
Bacillus cereus = assay: Antibacterial activity against Bacillus cereus Gibson 971 after 20 hrs by broth microdilution assay; format: functional; settings: Gibson 971, 20 h
Corynebacterium striatum = assay: Antibacterial activity against Corynebacterium striatum FS-1 after 20 hrs by broth microdilution assay; format: functional; settings: FS-1, 20 h
Rhodococcus erythropolis = assay: Antibacterial activity against Rhodococcus erythropolis SK121 after 20 hrs by broth microdilution assay; format: functional; settings: SK121, 20 h
How it was run: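 R. erythropolis grown in brain heart infusion broth at 30°C. A 0.5 McFarland suspension diluted 1:100 is treated with serial dilutions from 1 mM or 1 mg/mL DMSO stocks; control antibiotics are in water.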

Staphylococcus aureus [28] = assay: Synergistic antibacterial activity against vancomycin-intermediate resistant Staphylococcus aureus AR-217 assessed as vancomycin MIC after 20 hrs by checkerboard microdilution assay; format: functional; settings: AR-217, 20 h
Staphylococcus aureus [29] = assay: Antibacterial activity against methicillin-resistant Staphylococcus aureus; format: functional

CCCCCCCCSSC(=S)N(CC)CC
MIC (Staphylococcus aureus [1]): 4 µM (≈ 1.17 µg/mL)
MIC (Staphylococcus aureus [2]): 4 µM (≈ 1.17 µg/mL)
MIC (Staphylococcus aureus [3]): 4 µM (≈ 1.17 µg/mL)
MIC [4]: 4 µM (≈ 1.17 µg/mL)
MIC (Streptococcus agalactiae): 32 µM (≈ 9.39 µg/mL)
MIC (Enterococcus faecium): 8 µM (≈ 2.35 µg/mL)
MIC (Bacillus anthracis [5]): 4 µM (≈ 1.17 µg/mL)
MIC (Bacillus anthracis [6]): 2 µM (≈ 0.587 µg/mL)
MIC (Bacillus anthracis [7]): 2 µM (≈ 0.587 µg/mL)
MIC (Yersinia pestis [8]): 32 µM (≈ 9.39 µg/mL)
MIC (Yersinia pestis [9]): 32 µM (≈ 9.39 µg/mL)
MIC (Listeria monocytogenes): 4 µM (≈ 1.17 µg/mL)
MIC (Micrococcus luteus): 16 µM (≈ 4.7 µg/mL)
MIC (Acinetobacter baumannii): > 32 µM
MIC (Brucella neotomae): > 32 µM
MIC (Burkholderia multivorans): > 32 µM
MIC (Burkholderia cepacia): > 32 µM
MIC (Citrobacter freundii): > 32 µM
MIC (Escherichia coli): > 32 µM
MIC (Klebsiella pneumoniae): > 32 µM
MIC (Proteus mirabilis): > 32 µM
MIC (Pseudomonas aeruginosa): > 32 µM
MIC (Salmonella typhi): > 32 µM
MIC (Yersinia enterocolitica): > 32 µM
MIC (Shigella dysenteriae): > 32 µM
MIC (Vibrio cholerae): > 32 µM
MIC [10]: > 32 µM
MIC (Staphylococcus aureus [11]): 1 µg/mL
MIC (Staphylococcus aureus [12]): 0.25 µg/mL
FIC (Staphylococcus aureus [13]): 0.75
MIC (Staphylococcus aureus [14]): 0.25 µg/mL
FIC (Staphylococcus aureus [15]): 0.56
MIC (Staphylococcus aureus [16]): 1 µg/mL
MIC (Staphylococcus aureus [17]): 1 µg/mL
FIC (Staphylococcus aureus [18]): 0.5
MIC [19]: 2 µg/mL
MIC [20]: 1 µg/mL
FIC [21]: 0.75
MIC [22]: 2 µg/mL (≈ 6.81 µM)
IC50 (HepG2): 50 µM
selectivity ratio [23]: > 13
selectivity ratio [24]: > 13
selectivity ratio [25]: > 13
beta t1/2 [26]: 1.02 h
CLH [27]: 22.6 µL/min/mg

CCN(CC)C(=S)SSC(=S)N(CC)CC
MIC (Staphylococcus aureus [1]): 32 µM (≈ 9.49 µg/mL)
MIC (Staphylococcus aureus [2]): 8 µM (≈ 2.37 µg/mL)
MIC (Staphylococcus aureus [3]): 32 µM (≈ 9.49 µg/mL)
MIC [4]: 32 µM (≈ 9.49 µg/mL)
MIC (Streptococcus pyogenes): 16 µM (≈ 4.74 µg/mL)
MIC (Streptococcus agalactiae): > 32 µM
MIC (Streptococcus pneumoniae): > 32 µM
MIC (Enterococcus faecium): > 32 µM
MIC (Francisella tularensis): 32 µM (≈ 9.49 µg/mL)
MIC (Yersinia pestis [8]): 32 µM (≈ 9.49 µg/mL)
MIC (Yersinia pestis [9]): 32 µM (≈ 9.49 µg/mL)
MIC (Bacillus cereus): 4 µM (≈ 1.19 µg/mL)
MIC (Corynebacterium striatum): > 32 µM
MIC (Listeria monocytogenes): > 32 µM
MIC (Micrococcus luteus): 32 µM (≈ 9.49 µg/mL)
MIC (Rhodococcus erythropolis): 16 µM (≈ 4.74 µg/mL)
MIC (Acinetobacter baumannii): > 32 µM
MIC (Brucella neotomae): > 32 µM
MIC (Burkholderia multivorans): 32 µM (≈ 9.49 µg/mL)
MIC (Burkholderia cepacia): > 32 µM
MIC (Citrobacter freundii): > 32 µM
MIC (Escherichia coli): > 32 µM
MIC (Klebsiella pneumoniae): > 32 µM
MIC (Proteus mirabilis): > 32 µM
MIC (Pseudomonas aeruginosa): > 32 µM
MIC (Yersinia enterocolitica): > 32 µM
MIC (Shigella dysenteriae): > 32 µM
MIC (Vibrio cholerae): > 32 µM
MIC [10]: > 32 µM
MIC (Staphylococcus aureus [28]): 2 µg/mL
MIC (Staphylococcus aureus [16]): 8 µg/mL
MIC (Staphylococcus aureus [17]): 2 µg/mL
MIC [19]: 4 µg/mL
MIC [20]: 2 µg/mL
MIC [22]: 4 µg/mL (≈ 13.5 µM)
IC50 (HepG2): 38 µM
MIC (Staphylococcus aureus [29]): 4 to 32 µg/mL (≈ 13.5 to 108 µM)

From ChEMBL document CHEMBL4219167, “Disulfiram-based disulfides as narrow-spectrum antibacterial agents” (Bioorg Med Chem Lett, 2018)
